Activity calls are given as the source filed them. The rule behind the calls is not given here.
How the values were obtained:
[1] = target: T1, C-X-C chemokine receptor type 2 (Homo sapiens, UniProt P25025); test: Antagonist activity at CXCR2 (unknown origin) expressed in U2OS cells cotransfected with beta-arrestin/TEV protease fusion protein and beta-lactamase assessed as inhibition of CXCL8-induced beta arrestin2 recruitment preincubated for 30 mins followed by CXCL8 stimulation and measured after 5 hrs by FRET based fluorescence/Tango assay; type: cell-based
T1 sequence (P25025 whole entry): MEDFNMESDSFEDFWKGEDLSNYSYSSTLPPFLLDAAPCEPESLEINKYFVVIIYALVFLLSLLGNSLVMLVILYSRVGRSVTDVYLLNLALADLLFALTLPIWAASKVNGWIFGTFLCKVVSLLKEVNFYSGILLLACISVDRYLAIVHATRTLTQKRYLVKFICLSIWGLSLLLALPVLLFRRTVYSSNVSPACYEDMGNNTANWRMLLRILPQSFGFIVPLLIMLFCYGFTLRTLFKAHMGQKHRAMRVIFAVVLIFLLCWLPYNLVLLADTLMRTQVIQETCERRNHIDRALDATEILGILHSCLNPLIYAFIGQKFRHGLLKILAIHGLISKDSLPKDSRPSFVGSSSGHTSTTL

[2] = target: C-X-C chemokine receptor type 4 (Homo sapiens, UniProt P61073); test: Antagonist activity at CXCR4 (unknown origin) expressed in U2OS cells cotransfected with beta-arrestin/TEV protease fusion protein and beta-lactamase assessed as inhibition of SDF1-alpha-induced beta arrestin2 recruitment preincubated for 30 mins followed by SDF1-alpha stimulation and measured after 5 hrs by FRET based fluorescence/Tango assay
Sequence of C-X-C chemokine receptor type 4 (P61073 whole entry, the tested form may be a part): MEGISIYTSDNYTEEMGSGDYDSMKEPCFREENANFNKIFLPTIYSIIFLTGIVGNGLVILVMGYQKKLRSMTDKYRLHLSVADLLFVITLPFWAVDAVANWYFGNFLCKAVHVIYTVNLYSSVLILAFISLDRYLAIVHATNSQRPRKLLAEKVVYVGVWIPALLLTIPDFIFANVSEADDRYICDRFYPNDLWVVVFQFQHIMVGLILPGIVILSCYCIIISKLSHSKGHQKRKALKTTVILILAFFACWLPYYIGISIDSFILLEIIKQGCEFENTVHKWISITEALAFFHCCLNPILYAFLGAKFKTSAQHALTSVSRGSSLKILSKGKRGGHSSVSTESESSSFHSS

[3] = target: T2, Translocator protein (Homo sapiens, UniProt P30536); test: Inhibition of PBR (unknown origin) at 10 uM by radioligand binding assay relative to control
T2 sequence (P30536 whole entry): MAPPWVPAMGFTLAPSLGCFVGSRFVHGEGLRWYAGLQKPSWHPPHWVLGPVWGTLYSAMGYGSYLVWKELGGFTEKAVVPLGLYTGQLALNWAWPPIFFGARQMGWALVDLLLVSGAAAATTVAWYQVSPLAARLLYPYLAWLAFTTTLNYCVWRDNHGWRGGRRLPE
Procedure, shortened: (§1)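 Primary radioligand binding screen across 50 GPCRs at a single concentration of 10 μM. Compounds with ≥50% inhibition went on to secondary binding.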

[4] = target: T3, Alpha-2A adrenergic receptor (Homo sapiens) (UniProt P08913); test: Inhibition of alpha 2a-adrenergic receptor (unknown origin) at 10 uM by radioligand binding assay relative to control; procedure, shortened: as §1
T3 sequence (whole entry): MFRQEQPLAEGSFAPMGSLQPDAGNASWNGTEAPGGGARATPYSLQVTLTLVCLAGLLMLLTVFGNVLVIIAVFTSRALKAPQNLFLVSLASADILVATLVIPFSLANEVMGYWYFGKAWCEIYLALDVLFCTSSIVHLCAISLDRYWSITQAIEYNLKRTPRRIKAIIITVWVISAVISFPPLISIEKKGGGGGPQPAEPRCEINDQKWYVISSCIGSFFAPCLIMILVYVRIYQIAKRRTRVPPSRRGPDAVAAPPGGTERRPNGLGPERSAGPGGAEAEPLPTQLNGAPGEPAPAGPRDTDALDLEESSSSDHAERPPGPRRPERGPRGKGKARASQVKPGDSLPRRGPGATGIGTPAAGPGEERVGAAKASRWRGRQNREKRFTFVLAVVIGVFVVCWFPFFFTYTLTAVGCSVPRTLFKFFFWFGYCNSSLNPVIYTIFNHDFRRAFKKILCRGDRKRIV

[5] = target: T2, Translocator protein; test: Inhibition of PBR (unknown origin) by radioligand binding assay
Procedure, shortened: (§2)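 Secondary radioligand binding assay determining equilibrium binding affinity (Ki).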

[6] = target: T4, Alpha-2A adrenergic receptor (Homo sapiens, UniProt P08913); test: Inhibition of alpha 2a-adrenergic receptor (unknown origin) by radioligand binding assay; procedure, shortened: as §2
T4 sequence (P08913 whole entry): T3 sequence (whole entry)

[7] = target: T5, C-X-C chemokine receptor type 2 (Homo sapiens) (UniProt P25025); test: Antagonist activity at CXCR2 (unknown origin) expressed in HEK293T cells cotransfected with GFP and p22F assessed as inhibition of CXCL8-reduced cAMP production at 10 uM incubated for 10 mins followed by CXCL8 stimulation and measured after 10 mins by luminescence based assay; type: functional, cell-based; details: time 20.0 min
T5 sequence (whole entry): T1 sequence (P25025 whole entry)
Procedure, shortened: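 293T-CXCR2-GFP-p22F cells express a cAMP-sensitive firefly luciferase. They were seeded at 30000 cells/well overnight in CO2-independent medium with 10% FBS, then incubated with 1% cAMP reagent for 2 h at 37 °C. Cells were pretreated with compound for 10 min, given CXCL8 (50 nM) for 10 min, then stimulated with forskolin (50 μM) until maximal signal (~80 min). Luminescence read-out.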

[8] = target: T5, C-X-C chemokine receptor type 2 (Homo sapiens); test: Antagonist activity at CXCR2 (unknown origin) expressed in HEK293T cells cotransfected with GFP assessed as inhibition of CXCL8-induced ERK1/2 phosphorylation pretreated at 10 to 30 uM followed by treated with CXCL8 by immunoblot assay; type: cell-based; details: filed as antagonist, dose 10-30 µM
Procedure, shortened: (§3)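 293T-CXCR2-GFP cells (5 x 10^5/well) were attached overnight, treated with compounds and lysed in RIPA buffer with protease/phosphatase inhibitors. Lysates were normalized by BCA and resolved on 10% SDS-PAGE. Blots were probed overnight at 4 °C with antibodies (1:500-1:1000) to p-ERK1/2, p-JNK, p-cJUN or p-p38, then with a fluorescent secondary antibody, and imaged by infrared imaging.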

[9] = target: T5, C-X-C chemokine receptor type 2 (Homo sapiens); test: Antagonist activity at CXCR2 (unknown origin) expressed in HEK293T cells cotransfected with GFP assessed as inhibition of CXCL8-induced p38 phosphorylation at 10 to 30 uM post CXCL8 treatment by immunoblot assay; type: cell-based; details: dose 10-30 µM; procedure, shortened: as §3
[10] = target: T5, C-X-C chemokine receptor type 2 (Homo sapiens); test: Antagonist activity at CXCR2 (unknown origin) expressed in HEK293T cells cotransfected with GFP assessed as inhibition of CXCL8-induced JNK phosphorylation at 10 to 30 uM post CXCL8 treatment by immunoblot assay; type: cell-based; details: dose 10-30 µM; procedure, shortened: as §3
[11] = target: T5, C-X-C chemokine receptor type 2 (Homo sapiens); test: Antagonist activity at CXCR2 (unknown origin) expressed in HEK293T cells cotransfected with GFP assessed as inhibition of CXCL8-induced cJUN phosphorylation at 10 to 30 uM post CXCL8 treatment by immunoblot assay; type: cell-based; details: dose 10-30 µM; procedure, shortened: as §3
[12] = target: T5, C-X-C chemokine receptor type 2 (Homo sapiens); test: Antagonist activity at CXCR2 (unknown origin) expressed in HEK293T cells cotransfected with GFP assessed as inhibition of CXCL8-induced AKT phosphorylation at 10 to 30 uM post CXCL8 treatment by immunoblot assay; type: cell-based; details: dose 10-30 µM
[13] = tested on: U2OS; test: Antimigratory activity against human U2OS cells overexpressing CXCR2/bla assessed as reduction in CXCL8-mediated wound closure at 10 uM incubated for 20 mins followed by CXCL8 stimulation and measured after 24 hrs by Giemsa staining based scratch wound healing assay; type: functional, cell-based; details: time 24.3 hrs
Procedure, shortened: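 CXCR2-bla U2OS cells were seeded at 35000/well in DMEM with 1% FBS overnight and scratched with a pipette tip. Compounds (10 μM) were added for 20 min, then CXCL8 (60 nM) for 24 h; unstimulated wells served as control. Cells were methanol-fixed, Giemsa-stained and imaged by transmitted light. Two independent experiments were run in duplicate.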

[14] = tested on: SK-OV-3; test: Inhibition of colony formation in human SK-OV-3 cells at 8.9 to 20 uM incubated for 7 to 10 days in presence of doxorubicin by crystal violet staining based assay; type: functional, cell-based; details: dose 8.9-20 µM, time 7-10 day
Procedure, shortened: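 Colony formation: cells were seeded at 300/well, attached overnight, then treated with compounds for 7-10 days until colonies formed in DMSO wells. Colonies were stained with 0.05% crystal violet for 30 min and washed with water.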

Compound | IC50 [1] | IC50 [2] | further results
CC(C)(C)OC(=O)c1c(NC(=S)Nc2ccccc2)sc2c1CCCC2 | 1.8 µM | > 10 µM | –
CC1CCCc2sc(NC(=S)Nc3ccc(N4CCN(C)CC4)cc3)c(C(=O)OC(C)(C)C)c21 (stereo not given) | > 10 µM | > 10 µM | –
CC(C)(C)OC(=O)c1c(NC(=S)Nc2ccc(OC(F)(F)F)cc2)sc2c1CCOC2 | 1.6 µM | > 30 µM | –
CCOC(=O)c1c(NC(=S)Nc2ccc(OC)cc2)sc2c1C(C)CCC2 (stereo not given) | 4.4 µM | 11.5 µM | –
CC1CCCc2sc(NC(=S)Nc3ccc(OC(F)(F)F)cc3)c(C(=O)OC(C)(C)C)c21 (stereo not given) | 10.6 µM | > 10 µM | –
CCOC(=O)c1c(NC(=S)Nc2ccc(F)cc2)sc2c1C(C)CCC2 (stereo not given) | 2.1 µM | 11.7 µM | –
CNC(=O)c1c(NC(=S)Nc2ccccc2)sc2c1C(C)CCC2 (stereo not given) | > 10 µM | > 10 µM | –
CC1CCCc2sc(NC(=S)Nc3ccc4c(c3)OC(F)(F)O4)c(C(=O)OC(C)(C)C)c21 (stereo not given) | > 10 µM | > 10 µM | –
CC(C)(C)OC(=O)c1c(NC(=S)Nc2ccccc2)sc2c1CCN(Cc1ccccc1)C2 | > 10 µM | > 10 µM | –
CCOC(=O)c1c(NC(=S)Nc2ccccc2)sc2c1C(C)CCC2 (stereo not given) | 6.4 µM | > 10 µM | –
CC1CCCc2sc(NC(=S)Nc3ccc(Oc4ccccc4)cc3)c(C(=O)OC(C)(C)C)c21 (stereo not given) | > 10 µM | > 10 µM | –
CC1CCCc2sc(NC(=S)Nc3ccccc3)c(C(=O)OC(C)(C)C)c21 (stereo not given) | 2.5 µM | 11.9 µM | –
CC1CCCc2sc(NC(=S)Nc3ccccc3)c(C(=O)Nc3ccccc3)c21 (stereo not given) | 2.7 µM | > 10 µM | –
CN1CCc2c(sc(NC(=S)Nc3ccccc3)c2C(=O)OC(C)(C)C)C1 | > 10 µM | > 10 µM | –
CCOC(=O)c1c(NC(=S)Nc2ccc(O)cc2)sc2c1C(C)CCC2 (stereo not given) | > 30 µM | 11.7 µM | –
C[C@H](NC(=S)Nc1sc2c(c1C(=O)OC(C)(C)C)CCOC2)c1ccccc1 | 2.4 µM | > 30 µM | –
CC1CCCc2sc(NC(=S)Nc3ccccc3)c(C(=O)NCc3ccccc3)c21 (stereo not given) | 2.5 µM | > 30 µM | –
CCOC(=O)c1c(NC(=S)Nc2ccc(N)cc2)sc2c1C(C)CCC2 (stereo not given) | > 30 µM | > 10 µM | –
CCOC(=O)c1c(NC(=S)Nc2cnccn2)sc2c1C(C)CCC2 (stereo not given) | > 10 µM | > 10 µM | –
CCOC(=O)c1c(NC(=S)Nc2ccc(C(C)(C)C)cc2)sc2c1C(C)CCC2 (stereo not given) | 7 µM | > 10 µM | –
CCOC(=O)c1c(NC(=S)Nc2ccc(OC(F)(F)F)cc2)sc2c1C(C)CCC2 (stereo not given) | 2.2 µM | 12.7 µM | –
C[C@@H](NC(=S)Nc1sc2c(c1C(=O)OC(C)(C)C)CCOC2)c1ccccc1 | 1.6 µM | > 30 µM | inhibition [3]: 64%; inhibition [4]: 59%; Ki [5]: > 10 µM; Ki [6]: > 10 µM; Activity [7]: inactive; Activity [8]: Active; Activity [9]: inactive; Activity [10]: inactive; Activity [11]: inactive; Activity [12]: inactive; inhibition [13]: Active; inhibition [14]: Active

Compound | IC50 [1] | IC50 [2] | further results
CC1CCCc2sc(NC(=S)Nc3ccccc3)c(C(N)=O)c21 (stereo not given) | > 30 µM | > 10 µM | –
CC(C)(C)OC(=O)c1c(NC(=S)Nc2ccccc2)sc2c1CCCO2 | 4.1 µM | > 10 µM | –
CC(C)(C)OC(=O)c1c(NC(=S)Nc2ccccc2)sc2c1COC(C)(C)C2 | > 10 µM | > 10 µM | –
COc1ccc(NC(=S)Nc2sc3c(c2C(=O)OC(C)(C)C)CCOC3)cc1OC | 3.4 µM | > 10 µM | –
CCOC(=O)c1c(NC(=S)Nc2ccc(C(F)(F)F)cc2)sc2c1C(C)CCC2 (stereo not given) | 2 µM | 14.6 µM | –
COc1ccc(NC(=S)Nc2sc3c(c2C(=O)OC(C)(C)C)C(C)CCC3)cc1OC (stereo not given) | 5.7 µM | > 10 µM | –
CCOC(=O)c1c(NC(=S)Nc2ccccc2F)sc2c1C(C)CCC2 (stereo not given) | 7.5 µM | 12 µM | –
CC(C)OC(=O)c1c(NC(=S)Nc2ccccc2)sc2c1C(C)CCC2 (stereo not given) | 2.7 µM | 9.3 µM | –
COc1cccc(NC(=S)Nc2sc3c(c2C(=O)OC(C)(C)C)C(C)CCC3)c1 (stereo not given) | 2.7 µM | > 10 µM | –
O=C(Nc1ccccc1)c1c(NC(=S)Nc2ccc(F)cc2)sc2c1CCOC2 | > 10 µM | > 10 µM | –
CCOC(=O)c1c(NC(=S)Nc2ccc(OC)c(OC)c2)sc2c1C(C)CCC2 (stereo not given) | 7.7 µM | > 10 µM | –
CC(C)(C)OC(=O)c1c(NC(=S)Nc2ccccc2)sc2c1CCNC2 | 8.7 µM | > 10 µM | –
CC1CCCc2sc(NC(=S)Nc3ccccc3)c(C(=O)O)c21 (stereo not given) | 6.7 µM | > 10 µM | –
CCOC(=O)c1c(NC(=S)NC(=O)c2ccccc2)sc2c1C(C)CCC2 (stereo not given) | > 10 µM | > 10 µM | –
CCOC(=O)c1c(NC(=S)NCc2ccccc2)sc2c1C(C)CCC2 (stereo not given) | 6.7 µM | > 20 µM | –
CCOC(=O)c1c(NC(=S)Nc2ccc(N(C)C)cc2)sc2c1C(C)CCC2 (stereo not given) | 3.9 µM | > 10 µM | –
CC(C)(C)OC(=O)c1c(NC(=S)Nc2ccccc2)sc2c1CCOC2 | 2.3 µM | > 30 µM | –
CCOC(=O)c1c(NC(=S)Nc2cccc(OC)c2)sc2c1C(C)CCC2 (stereo not given) | 3 µM | 8.9 µM | –
CCOC(=O)c1c(NC(=S)Nc2ccc3c(c2)OC(F)(F)O3)sc2c1C(C)CCC2 (stereo not given) | 1.9 µM | 26.7 µM | –
CCOC(=O)c1c(NC(=S)Nc2ccccc2O)sc2c1C(C)CCC2 (stereo not given) | > 30 µM | > 10 µM | –
CCOC(=O)NC(=S)Nc1sc2c(c1C(=O)OCC)C(C)CCC2 (stereo not given) | 8.7 µM | > 10 µM | –
CC1CCCc2sc(NC(=S)Nc3ccc(OC(C)(C)C)cc3)c(C(=O)OC(C)(C)C)c21 (stereo not given) | 6.8 µM | > 10 µM | –

From ChEMBL document CHEMBL4765436, “Discovery, structure-activity relationship study and biological evaluation of 2-thioureidothiophene-3-carboxylates as a novel class of C-X-C chemokine receptor 2 (CXCR2) antagonists” (Eur J Med Chem, 2020)
